Calls of active or inactive are those of the source. The calls are words filed in the database; no cut-off is given here. Some results are limits rather than exact numbers.

Test [1] relates to MDA-MB-231. Nature of the test: Cytotoxicity against human MDA-MB-231 cells assessed as reduction in cell viability after 48 hrs by SRB assay. The settings on record: MDA-MB-231, 48 h. The class given is functional, cell-based. In outline:
(§1)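 Cells exposed to compounds for 48 h; growth inhibition and cytotoxicity read by sulforhodamine B staining. Concentration-response curves fit by four-parameter non-linear regression; IC50 is the concentration giving 50% reduction in cell density versus DMSO vehicle. Cells grown at 37 °C, 5% CO2 (Hs578T in DMEM with 10% FBS and 50 µg/mL gentamicin).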

For test [2], the system named is Hs-578T. Put plainly: Cytotoxicity against human Hs-578T cells assessed as reduction in cell viability after 48 hrs by SRB assay. The format is functional, cell-based. The method, boiled down: as §1
The test system of test [3] is BT-549. Put plainly: Cytotoxicity against human BT-549 cells assessed as reduction in cell viability after 48 hrs by SRB assay. The class given is functional, cell-based. The settings on record: BT-549, 48 h. The method, boiled down: as §1
A short description of test [4]: Selectivity index, ratio of IC50 for human MDA-MB-231 cells to IC50 for human BT-549 cells. The class given is functional.
A short description of test [5]: Inhibition of porcine cerebral cortex Na+/K+-ATPase after 15 mins by ADP-Glo reagent based assay. On the set-up: species or system Sus scrofa.
In test [6] the test system is MDA-MB-231. Nature of the test: Induction of intracellular Ca2+ concentration in human MDA-MB-231 cells at 150 nM after 2 hrs by Cal520-AM dye-based fluorescence assay. The format is functional, cell-based. The method, boiled down: (§2)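 BT-549 and MDA-MB-231 cells in 96-well optical plates at 60–80% confluency, loaded with 2.5 µM Cal-520 AM and 0.2% Pluronic F-127 for 30 min at 37 °C. Same field imaged at 4× at T0 and 2 h after 150 nM compound. Per-cell corrected total fluorescence normalized to T0; two-way ANOVA with Bonferroni test, n = 291–531 cells.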

For test [7], the system named is BT-549. Put plainly: Induction of intracellular Ca2+ concentration in human BT-549 cells at 150 to 500 nM after 3 hrs by Cal520-AM dye-based fluorescence assay. Conditions: dose nM 150-500, time 3.0 hrs. The class given is functional, cell-based. The method, boiled down:
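BT-549 cells on coverslips at 60–80% confluency, loaded with 2.5 µM Cal-520 AM plus 0.2% Pluronic F-127 for 30 min at 37 °C, then washed. Imaged at 20× at T0 and 3 h after 150 or 500 nM compound, multiple fields. Per-cell corrected total fluorescence normalized to T0, versus DMSO; two-way ANOVA with Dunnett's test, n = 102–242 cells.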

A short description of test [8]: Induction of intracellular Ca2+ concentration in human BT-549 cells at 150 nM after 2 hrs by Cal520-AM dye-based fluorescence assay relative to control. The format is functional. In outline:
as §2

Test [9] relates to HCC1806. Put plainly: Cytotoxicity against human HCC1806 cells assessed as reduction in cell viability after 48 hrs by SRB assay. The format is functional, cell-based. The settings on record: HCC1806, 48 h. The method, boiled down: as §1
Test [10] has as its system SUM185PE. Nature of the test: Cytotoxicity against human SUM185PE cells assessed as reduction in cell viability after 48 hrs by SRB assay. The format is functional, cell-based. The method, boiled down: (§3)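 Cells grown at 37 °C in humidified 5% CO2 and exposed to compounds for 48 h. Antiproliferative and cytotoxic effects read by sulforhodamine B staining of cell density. Concentration-response curves fit by four-parameter non-linear regression. IC50 taken as the concentration giving 50% reduction in cell density relative to DMSO vehicle.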

Test [11] has as its system MDA-MB-468. Nature of the test: Cytotoxicity against human MDA-MB-468 cells assessed as reduction in cell viability after 48 hrs by SRB assay. The format is functional, cell-based. The settings on record: MDA-MB-468, 48 h. The method, boiled down:
as §1

Test [12] relates to CAL-51. Put plainly: Cytotoxicity against human CAL-51 cells assessed as reduction in cell viability after 48 hrs by SRB assay. The format is functional, cell-based. The settings on record: CAL-51, 48 h. The method, boiled down: as §1
The subject of test [13] is MDA-MB-453. Nature of the test: Cytotoxicity against human MDA-MB-453 cells assessed as reduction in cell viability after 48 hrs by SRB assay. The format is functional, cell-based. The settings on record: MDA-MB-453, 48 h. In outline: as §3
Test [14] deals with HCC1937. Nature of the test: Cytotoxicity against human HCC1937 cells assessed as reduction in cell viability after 48 hrs by SRB assay. Conditions: HCC1937, 48 h. The class given is functional, cell-based. The method, boiled down:
as §1

Test [15] concerns HCC70. Put plainly: Cytotoxicity against human HCC70 cells assessed as reduction in cell viability after 48 hrs by SRB assay. The format is functional, cell-based. Conditions: HCC70, 48 h. The method, boiled down:
as §1

With `C[C@]12CC[C@H](O)C[C@@H]1CC[C@@H]1[C@@H]2CC[C@]2(C)[C@@H](C3=CC(=O)OC3)CC[C@]12O`, the IC50 in test [1] was above 30000 nM; in test [2] it was 3600 nM; in [3], 3900 nM. In addition, in test [4], the “Ratio IC50” value is recorded as above 8. The same molecule yielded an EC50 in test [5] of 2100 nM.

On to `C[C@H]1O[C@H]2O[C@@H]3C[C@@H]4CC[C@@H]5[C@H](CC[C@]6(C)[C@@H](C7=CC(=O)OC7)CC[C@]56O)[C@@]4(C=O)C[C@H]3O[C@@]2(O)[C@H](O)[C@@H]1O`, for which the IC50 in test [1] was 630 nM; in test [2], 120 nM; in [3] it was 49 nM. Moreover, the “Ratio IC50” value in test [4] was 13. In [5], this molecule had an EC50 of 300 nM.

`C[C@H]1O[C@@H](O[C@@H]2C[C@@H]3CC[C@@H]4[C@H](CC[C@]5(C)[C@@H](C6=CC(=O)OC6)CC[C@]45O)[C@@]3(C=O)C[C@H]2O)[C@H](O)[C@H](O)[C@@H]1O`: the half-maximal inhibitory concentration (IC50) in [1] was found to be 10000 nM; in test [2], 3900 nM; in [3], 1400 nM. In [4], the “Ratio IC50” value is listed as 7. This molecule also returned an EC50 in test [5] of 2500 nM.

With `C[C@H]1O[C@@H](O[C@H]2CC[C@@]3(CO)[C@@H](CC[C@@H]4[C@@H]3CC[C@]3(C)[C@@H](C5=CC(=O)OC5)CC[C@]43O)C2)[C@H](O)[C@H](O)[C@@H]1O`, the IC50 in test [1] was 1250 nM; in [2], 380 nM; in [3] it was 121 nM. Also, the “Ratio IC50” value in test [4] amounted to 10. In test [5], this molecule yielded an EC50 of 500 nM.

Consider `C[C@H]1O[C@@H](O[C@H]2CC[C@@]3(CO)[C@@H](CC[C@@H]4[C@@H]3CC[C@]3(C)[C@@H](C5=CC(=O)OC5)CC[C@]43O)C2)[C@H](O)[C@H](O)[C@@H]1O[C@@H]1O[C@H](CO)[C@@H](O)[C@H](O)[C@H]1O`, for which the IC50 is 980 nM in [1], 300 nM in [2] and 70 nM in test [3]. For the same molecule, the “Ratio IC50” value in test [4] was 14. In [5], this molecule returned an EC50 of 600 nM.

With `C[C@@H]1C[C@H](O)[C@]2(O)O[C@@H]3C[C@@]4(C=O)[C@@H](CC[C@@H]5[C@@H]4CC[C@]4(C)[C@@H](C6=CC(=O)OC6)CC[C@]54O)C[C@H]3O[C@@H]2O1` [CALOTROPIN], the IC50 worked out at 440 nM in test [1], 60 nM in test [2] and 30 nM in test [3]. For the same molecule, the result in [6] and in test [7] was Active. For the same molecule, the “Ratio IC50” value in test [4] is given as 15. For the same molecule, the “fold change (FC)” value in test [8] is on record as 2. The same molecule displayed an EC50 in test [5] of 360 nM.

For the molecule `C[C@]12CC[C@H]3[C@@H](CC[C@H]4C[C@@H](O)CC[C@@]43CO)[C@@]1(O)CC[C@@H]2C1=CC(=O)OC1` [COROGLAUCIGENIN], the IC50 in [1] amounted to 20000 nM; in [2], 1800 nM; in test [3], 2300 nM. In addition, the “Ratio IC50” value in test [4] was 9. The midpoint of the response in [5], the EC50, lay at 1100 nM.

As to `C[C@]12CC[C@H](O[C@@H]3O[C@H](CO)[C@@H](O)[C@H](O)[C@H]3O)C[C@@H]1CC[C@@H]1[C@@H]2CC[C@]2(C)[C@@H](C3=CC(=O)OC3)CC[C@]12O` [DESGLUCOUZARIN], the IC50 worked out at 10000 nM in test [1], 1570 nM in [2] and 1800 nM in test [3]. In test [4], the “Ratio IC50” value came out at 6. In test [5], this molecule showed a half-maximal effective concentration (EC50) of 1100 nM.

`C[C@H]1O[C@@H](O[C@H]2[C@@H](O)C[C@H](O[C@H]3[C@@H](O)C[C@H](O[C@H]4CC[C@@]5(C)[C@H](CC[C@@H]6[C@@H]5C[C@@H](O)[C@]5(C)[C@@H](C7=CC(=O)OC7)CC[C@]65O)C4)O[C@@H]3C)O[C@@H]2C)C[C@H](O)[C@@H]1O` [DIGOXIN]: the IC50 in [1] came out at 480 nM; in test [9], 280 nM; in [10] it was 280 nM; in test [11] it was 230 nM; in test [12], 130 nM; in test [2], 69 nM. Besides, the IC50 was 51 nM in test [3], 230 nM in test [13], 550 nM in test [14] and 640 nM in test [15].

In the case of `C[C@@H]1C[C@@]2(N=CCS2)[C@]2(O)O[C@@H]3C[C@@]4(C=O)[C@@H](CC[C@@H]5[C@@H]4CC[C@]4(C)[C@@H](C6=CC(=O)OC6)CC[C@]54O)C[C@H]3O[C@@H]2O1` [USCHARIN], the IC50 in test [1] came out at 102 nM; in test [2] it was 34 nM; in [3], 14.6 nM. Besides, the “Ratio IC50” value in test [4] is 7. This molecule also yielded an EC50 in test [5] of 910 nM.

Values taken from ChEMBL document CHEMBL4665698, “Triple-Negative Breast Cancer Cells Exhibit Differential Sensitivity to Cardenolides from Calotropis gigantea” (J Nat Prod, 2020).
